NR3A LBD binder: NR3A (human) ligand-binding domain modulation; Tm shift relative to glycine control, % at 25 µM; 340,000 tested, 2.5% active; AID 1259313; NR3A LBD differential scanning fluorimetry, Tm shift; 0% = protein alone, 100% = glycine-bound protein;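 active means melting temperature shift of at least 10% of the positive control shift, at one fixed dose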
Arr AP2 block: human beta-arrestin and AP2 interaction inhibition. inhibition, % at 10 µM. FITC-arrestin peptide / GST-AP2 beads, flow cytometry; AP2 beta2 appendage carries R879A mutation. 340,000 tested, 0.31% active;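 active means inhibition above a set limit, near 3 SD of compounds lacking own fluorescence, cut at about 54% in these data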;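 further: plate controls were DMSO wells for no effect and 5 µM unlabelled arrestin peptide for full effect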
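System: GST-AP2 R879A glutathione beads; medium: PBS, Tween 20 0.05%, BSA 0.1%; reagent: fluorescein-tagged arrestin peptide at 50 nM final; schedule: pre-incubation 12 min, peptide binding 1 h, room temperature; detection: flow cytometry, FL1 (488/535 nm); read-out: inhibition as reduced fluorescein signal on beads, percent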
Cardio protect: modulators protecting cardiomyocytes from myocardial damage; H9c2 cardiomyocytes, H2O2 injury protection, ATPLite, 2 h; protection from H2O2 cell death, % at 20 µM; 360,000 tested, 0.63% active;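 active means compounds giving at least 50% protection of heart cells from peroxide-induced death in the single-dose screen, raw or plate-pattern-corrected value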;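 further: 0% = DMSO wells with peroxide and 100% = DMSO wells without peroxide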
FAS TE block: FAS thioesterase (human) inhibition; inhibition, % at 15 µM; recombinant FAS-TE, OMFH fluorogenic substrate, fluorescence endpoint; 360,000 tested, 0.67% active; P49327;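 active means compounds whose normalised, plate-corrected inhibition of enzyme fluorescence in the single-dose primary screen is 50% or more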;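 further: 0% = DMSO with enzyme and 100% = substrate without enzyme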
Target sequence (P49327 whole entry, looked up): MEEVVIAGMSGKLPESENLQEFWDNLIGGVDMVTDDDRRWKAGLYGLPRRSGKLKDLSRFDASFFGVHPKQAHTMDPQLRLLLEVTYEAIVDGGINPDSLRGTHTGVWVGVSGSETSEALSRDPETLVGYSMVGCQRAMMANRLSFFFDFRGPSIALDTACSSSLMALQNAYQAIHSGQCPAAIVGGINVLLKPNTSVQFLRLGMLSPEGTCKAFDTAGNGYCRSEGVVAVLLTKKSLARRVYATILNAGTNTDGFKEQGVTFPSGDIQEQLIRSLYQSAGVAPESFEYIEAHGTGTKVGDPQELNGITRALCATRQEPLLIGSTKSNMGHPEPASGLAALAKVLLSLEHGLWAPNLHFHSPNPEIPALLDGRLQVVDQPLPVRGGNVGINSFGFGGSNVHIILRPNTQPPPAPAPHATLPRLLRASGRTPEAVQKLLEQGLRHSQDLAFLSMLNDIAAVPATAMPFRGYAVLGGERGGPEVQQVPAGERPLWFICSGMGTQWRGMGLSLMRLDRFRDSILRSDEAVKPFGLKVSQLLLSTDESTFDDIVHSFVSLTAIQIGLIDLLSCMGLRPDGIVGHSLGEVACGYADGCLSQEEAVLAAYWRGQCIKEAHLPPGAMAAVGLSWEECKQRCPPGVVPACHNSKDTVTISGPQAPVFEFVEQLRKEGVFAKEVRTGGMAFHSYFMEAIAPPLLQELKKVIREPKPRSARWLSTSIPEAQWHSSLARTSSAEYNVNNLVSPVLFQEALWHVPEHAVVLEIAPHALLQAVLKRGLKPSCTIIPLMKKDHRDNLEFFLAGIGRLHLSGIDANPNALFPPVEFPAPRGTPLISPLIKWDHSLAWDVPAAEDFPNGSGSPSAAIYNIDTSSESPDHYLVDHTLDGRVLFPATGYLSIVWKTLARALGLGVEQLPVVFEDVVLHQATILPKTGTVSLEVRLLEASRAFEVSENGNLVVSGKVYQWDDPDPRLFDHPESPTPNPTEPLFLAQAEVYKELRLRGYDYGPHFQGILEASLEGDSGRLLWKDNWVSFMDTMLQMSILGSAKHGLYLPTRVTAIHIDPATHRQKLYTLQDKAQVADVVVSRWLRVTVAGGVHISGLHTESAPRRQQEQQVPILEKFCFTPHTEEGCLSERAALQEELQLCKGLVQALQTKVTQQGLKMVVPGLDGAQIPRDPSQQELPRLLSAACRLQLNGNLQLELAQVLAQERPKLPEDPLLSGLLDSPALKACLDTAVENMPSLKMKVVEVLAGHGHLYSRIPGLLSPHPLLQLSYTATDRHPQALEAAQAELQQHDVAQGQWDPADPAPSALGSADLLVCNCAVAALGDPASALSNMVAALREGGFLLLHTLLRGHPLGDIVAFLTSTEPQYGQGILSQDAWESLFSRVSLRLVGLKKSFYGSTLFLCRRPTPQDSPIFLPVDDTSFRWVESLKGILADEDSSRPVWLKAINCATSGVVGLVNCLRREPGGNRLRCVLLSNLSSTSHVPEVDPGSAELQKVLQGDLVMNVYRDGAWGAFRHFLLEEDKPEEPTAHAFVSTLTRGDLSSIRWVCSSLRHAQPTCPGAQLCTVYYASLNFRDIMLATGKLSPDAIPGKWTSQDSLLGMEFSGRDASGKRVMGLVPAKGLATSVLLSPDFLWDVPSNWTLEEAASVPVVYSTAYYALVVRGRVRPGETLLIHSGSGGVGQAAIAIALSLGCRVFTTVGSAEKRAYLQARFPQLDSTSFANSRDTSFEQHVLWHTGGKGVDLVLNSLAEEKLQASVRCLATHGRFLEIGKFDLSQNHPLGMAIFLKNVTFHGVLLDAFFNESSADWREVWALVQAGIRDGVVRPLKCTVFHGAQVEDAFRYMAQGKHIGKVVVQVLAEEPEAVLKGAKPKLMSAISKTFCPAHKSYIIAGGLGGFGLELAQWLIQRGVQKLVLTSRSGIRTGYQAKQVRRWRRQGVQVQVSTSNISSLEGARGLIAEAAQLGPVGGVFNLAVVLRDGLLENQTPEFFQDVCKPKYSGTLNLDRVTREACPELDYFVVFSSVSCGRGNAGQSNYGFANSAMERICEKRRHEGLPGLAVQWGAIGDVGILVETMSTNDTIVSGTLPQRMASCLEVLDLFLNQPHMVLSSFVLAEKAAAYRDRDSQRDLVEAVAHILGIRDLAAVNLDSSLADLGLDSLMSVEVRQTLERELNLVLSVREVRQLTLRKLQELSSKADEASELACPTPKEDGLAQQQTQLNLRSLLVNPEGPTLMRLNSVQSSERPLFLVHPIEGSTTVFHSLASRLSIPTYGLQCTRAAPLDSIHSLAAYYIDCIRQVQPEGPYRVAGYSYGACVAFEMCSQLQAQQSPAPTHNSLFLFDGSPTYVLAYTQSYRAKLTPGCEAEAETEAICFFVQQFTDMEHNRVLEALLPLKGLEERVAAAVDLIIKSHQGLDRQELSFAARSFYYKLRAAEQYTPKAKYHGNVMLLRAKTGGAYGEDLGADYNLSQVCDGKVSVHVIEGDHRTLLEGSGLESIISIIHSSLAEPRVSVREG
hiPSC survival: increases survival of single human iPS cells. survival enhancement, % at 20 µM. 360,000 tested, 0.044% active. hiPSC single-cell survival, ATPlite luminescence; 100% = ROCK inhibitor wells, 0% = DMSO; in the data active means survival enhancement above about 18%;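 further: cells exposed to compounds for 16 hours before the ATP read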
SENP1 inh: SENP1 (human) catalytic domain inhibition. 360,000 tested, 0.21% active. recombinant SENP1 catalytic domain, CyPet-SUMO1-YPet FRET cleavage. AID 624204. inhibition, % at 10 µM. Q9P0U3;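 active means inhibition at least 30% at 10 µM, raw YFP signal under a set limit, fluorescence ratio 0.5 to 1.5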;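 further: 0% = enzyme with DMSO and 100% = no enzyme wells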
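material = recombinant human SENP1 catalytic domain, His6-tagged | quantity = 20 pM enzyme | reagent = 25 nM SUMO1 FRET substrate | compound dosing = 10 µM single point, 0.5% DMSO | timing = 50 min enzyme reaction, room temperature, light-protected | detection = FRET, CFP and YFP emission | control set = no-enzyme low, enzyme-DMSO high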
The depositor's hits bear a star. Shown are actives, neighbours in structure and some others; about 4% of the full set was active somewhere.

Screening C[C@@H](C(=O)Nc1nc(-c2ccccn2)cs1)N1C(=O)C2CCCCC2C1=O (some centres undefined) returned NR3A LBD binder -4, Arr AP2 block -3, Cardio protect 95*, FAS TE block -3, hiPSC survival 0 and SENP1 inh -4.
`O=C(Nc1ccccc1)c1nc[nH]c1C(=O)NCCN(CCNC(=O)c1[nH]cnc1C(=O)Nc1ccccc1)CCNC(=O)c1[nH]cnc1C(=O)Nc1ccccc1` gave NR3A LBD binder 13*, Arr AP2 block 4, Cardio protect 31, FAS TE block 28, hiPSC survival -1 and SENP1 inh 0.
Screening COc1cc(Cl)c(C)cc1NC(=O)c1ccc(NS(=O)(=O)c2ccc(F)c(F)c2)cc1 returned NR3A LBD binder 32*, Arr AP2 block 7, Cardio protect -8, FAS TE block 10, hiPSC survival 1 and SENP1 inh 5.
`O=C1C(Cl)=C(Nc2ccccc2O)C(=O)N1c1ccccc1` gave NR3A LBD binder -7, Arr AP2 block 43, Cardio protect -2, FAS TE block -8, hiPSC survival -2 and SENP1 inh 8.
Screening CSc1ccc(/C=C/C(=O)OCC(=O)NC2CCCCCC2)cc1 returned Cardio protect -4, FAS TE block 8, hiPSC survival 4 and SENP1 inh 0.
Screening O=C(Nc1ccc(-c2nc3c(ccc4ccccc43)o2)cc1)c1ccco1 returned NR3A LBD binder 35*, Arr AP2 block 0, Cardio protect 6, FAS TE block 4, hiPSC survival -1 and SENP1 inh -5.
For Cc1ccc(CNC(=O)C2CCC(=O)N2Cc2ccc(C)cc2)cc1 (centres undefined) the results were NR3A LBD binder 0, Arr AP2 block -22, Cardio protect 0, FAS TE block -2, hiPSC survival 0 and SENP1 inh -1.
COc1ccc(-n2c(C)c(C(C)=O)c3cc(OC(C)=O)ccc32)cc1 was read as NR3A LBD binder -1, Arr AP2 block 8, Cardio protect 53*, FAS TE block 19, hiPSC survival -1 and SENP1 inh 1.
For CCc1nc2c(OCC(N)=O)cccn2c1N(C)C(=O)C(C)C the results were Cardio protect 1, FAS TE block -2, hiPSC survival 1 and SENP1 inh -1.
O=S1(=O)CC(N2CCCCC2)CN1Cc1ccc(F)cc1 (centres undefined) was read as Cardio protect 3, FAS TE block -4, hiPSC survival 0 and SENP1 inh -1.
Cc1cc(NC(=O)C2CCCCC2)nc2c1c(=O)oc1ccccc12 was read as NR3A LBD binder 7, Arr AP2 block 9, Cardio protect 101*, FAS TE block 17, hiPSC survival 3 and SENP1 inh -18.
For COc1ccc(NS(=O)(=O)c2ccc3nc(COc4cccc5ccccc45)[nH]c3c2)cc1 the results were NR3A LBD binder 17*, Arr AP2 block 5, Cardio protect -14, FAS TE block 18, hiPSC survival -1 and SENP1 inh -11.
`Nc1[nH]c(C(=O)c2ccccc2)c(-c2c(F)cccc2F)c1C(=O)c1ccc(Cl)c(Cl)c1` gave FAS TE block 28, hiPSC survival 0 and SENP1 inh 5.
Screening CCOc1ccc(NC(=O)Nc2cccc(C(=O)O)c2)cc1 returned NR3A LBD binder -13, Arr AP2 block 15, Cardio protect -17, FAS TE block -6, hiPSC survival -5 and SENP1 inh 0.
For COc1ccc(-n2c(SCC(=O)Nc3cc(C)on3)nc3c([nH]c4ccccc43)c2=O)cc1 the results were NR3A LBD binder 1, Arr AP2 block 8, Cardio protect -6, FAS TE block 8, hiPSC survival 0 and SENP1 inh 1.
COc1cc(/C=N/NC(=O)c2cc(O)cc(O)c2)ccc1OC(=O)c1ccccc1 was read as NR3A LBD binder 6, Arr AP2 block -5, Cardio protect 56*, FAS TE block 2, hiPSC survival 1 and SENP1 inh 5.

Screening results from PubChem.
